Measured values reported in ChEMBL document CHEMBL5338825, “Structure-Based Discovery of Inhibitors of the SARS-CoV-2 Nsp14 N7-Methyltransferase” (J Med Chem, 2023).
pIC50: −log10 of the molar value. Calls of active or inactive are those of the source. The rule behind the calls is not given here.

Assays:
[1] = biological target: Replicase polyprotein 1ab (Severe acute respiratory syndrome coronavirus 2, UniProt P0DTD1); assay: (§1) Inhibition of N-terminal 6His/SUMO-tagged SARS-CoV-2 NSP14 expressed in Escherichia coli Rosetta 2 (DE3) PlysS cells using 5'GpppACCCCCCCCC-Biotin 3' and 3H-SAM as substrates incubated for 30 mins by TopCount scintillation proximity assay
[2] = Aggregation property of the compound in KPi buffer at pH 7.0 assessed as formation of colloid-like particles by dynamic light scattering analysis; assay type: physicochemical
In short: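 Compounds diluted as 8-point half-log series in filtered 50 mM KPi, pH 7.0, with 1% v/v DMSO final. Particles detected by dynamic light scattering, triplicate at each concentration. CAC taken as the intersection of separate nonlinear fits to aggregating (>10^6 scattering intensity) and non-aggregating data.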

[3] = biological target: Replicase polyprotein 1ab (Severe acute respiratory syndrome coronavirus 2) (UniProt P0DTD1); assay: Inhibition of N-terminal 6His/SUMO-tagged SARS-CoV-2 NSP14 expressed in Escherichia coli Rosetta 2 (DE3) PlysS cells using 5'GpppACCCCCCCCC-Biotin 3' and 3H-SAM as substrates at 300 uM incubated for 30 mins by TopCount scintillation proximity assay relative to control
[4] = system: Bacteria; assay: Inhibition of beta-lactamase AmpC (unknown origin) pre-incubated with compound for 5 mins followed by substrate addition and measured after 1.5 mins by absorbance based plate reader analysis; conditions: time 6.5 min
In short: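 AmpC at 2 nM preincubated 5 min with compound at room temperature in 50 mM KPi, pH 7.0, with 1% v/v DMSO. Started with 50 μM CENTA (read at 405 nm) or 50 μM nitrocefin (read at 490 nm), monitored 1 min 30 s. Initial rate taken as % of DMSO control. Top concentration in triplicate; eight-point half-log curves in triplicate where inhibition exceeded 40%.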

[5] = organism: Homo sapiens; assay: Inhibition of MDH (unknown origin) using oxaloacetic acid as substrate preincubated with compound for 5 mins followed by substrate addition and measured after 1.5 min in the presence of NADH by absorbance based plate reader analysis; conditions: time 6.5 min
In short: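 MDH assay at room temperature in 50 mM KPi, pH 7.0, with 1% v/v DMSO final. Compound preincubated 5 min with 2 nM enzyme. Reaction started with 200 μM NADH plus 200 μM oxaloacetic acid, and absorbance followed at 340 nm for 1 min 30 s. Initial rate divided by the DMSO control rate. Single top concentration in triplicate; eight-point half-log curves in triplicate where inhibition exceeded 40%.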

[6] = biological target: Replicase polyprotein 1ab (Severe acute respiratory syndrome coronavirus 2) (UniProt P0DTD1); assay: Inhibition of N-terminal 6His/SUMO-tagged SARS-CoV-2 NSP14 expressed in Escherichia coli Rosetta 2 (DE3) PlysS cells using 5'GpppACCCCCCCCC-Biotin 3' and 3H-SAM as substrates at 100 uM incubated for 30 mins by TopCount scintillation proximity assay relative to control
[7] = organism: Homo sapiens; assay: Inhibition of MDH (unknown origin) using oxaloacetic acid as substrate preincubated with compound for 5 mins followed by substrate addition and measured after 1.5 min in the presence of NADH and 0.01% Triton-X 100 by absorbance based plate reader analysis; conditions: time 6.5 min
In short: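 Detergent-reversal MDH assay: 50 mM KPi, pH 7.0, with 1% v/v DMSO and 0.01% v/v Triton X-100. Enzyme at 2 nM preincubated 5 min with compound, then started with 200 μM NADH plus 200 μM oxaloacetate. A340 read for 1 min 30 s, rate normalised to DMSO control. Eight-point half-log curves in triplicate.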

[8] = system: Bacteria; assay: Inhibition of beta-lactamase AmpC (unknown origin) pre-incubated with compound for 5 mins followed by substrate addition and measured after 1.5 mins in the presence of 0.01% Triton-X 100 by absorbance based plate reader analysis; conditions: time 6.5 min
In short: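 AmpC detergent-reversal assay: 50 mM KPi, pH 7.0, with 1% v/v DMSO and 0.01% v/v Triton X-100. Enzyme at 2 nM preincubated 5 min with compound, then 50 μM CENTA (405 nm) or nitrocefin (490 nm) added. Absorbance followed for 1 min 30 s and rate normalised to DMSO. Eight-point half-log curves in triplicate.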

[9] = biological target: Replicase polyprotein 1ab (Severe acute respiratory syndrome coronavirus 2) (UniProt P0DTD1); assay: Irreversible covalent inhibition of N-terminal 6His/SUMO-tagged SARS-CoV-2 NSP14 expressed in Escherichia coli Rosetta 2 (DE3) PlysS cells using 5'GpppACCCCCCCCC-Biotin 3' and 3H-SAM as substrates assessed as adduct formation at 50 uM measured upto 18 hrs by mass spectrometric analysis
In short: (§2)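 1 μM enzyme held alone or with 50 or 500 μM compound at room temperature. Sampled at 0, 2, 4, 8 and 18 h by QTof MS in 0.05% formic acid; intact mass deconvoluted from 700–1400 m/z.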

[10] = biological target: Replicase polyprotein 1ab (Severe acute respiratory syndrome coronavirus 2) (UniProt P0DTD1); assay: Irreversible covalent inhibition of N-terminal 6His/SUMO-tagged SARS-CoV-2 NSP14 expressed in Escherichia coli Rosetta 2 (DE3) PlysS cells using 5'GpppACCCCCCCCC-Biotin 3' and 3H-SAM as substrates assessed as adduct formation at 500 uM measured upto 18 hrs by mass spectrometric analysis; in short: as §2
[11] = biological target: Replicase polyprotein 1ab (Severe acute respiratory syndrome coronavirus 2) (UniProt P0DTD1); assay: Inhibition of N-terminal 6His/SUMO-tagged SARS-CoV-2 NSP14 expressed in Escherichia coli Rosetta 2 (DE3) PlysS cells using 5'GpppACCCCCCCCC-Biotin 3' and 3H-SAM as substrates at 30 to 50 uM incubated for 30 mins by TopCount scintillation proximity assay relative to control; conditions: dose 30-50 µM
[12] = biological target: Replicase polyprotein 1ab (Severe acute respiratory syndrome coronavirus 2) (UniProt P0DTD1); assay: Non-covalent inhibition of N-terminal 6His/SUMO-tagged SARS-CoV-2 NSP14 expressed in Escherichia coli Rosetta 2 (DE3) PlysS cells using 5'GpppACCCCCCCCC-Biotin 3' and 3H-SAM as substrates incubated for 30 mins by TopCount scintillation proximity assay
In short: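 Radiometric N7-MTase assay tracking [3H]-methyl transfer from SAM onto the cap of […] RNA, run with 0.01% v/v Triton X-100. Concentration–response in triplicate to give IC50.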

[13] = biological target: Replicase polyprotein 1ab (Severe acute respiratory syndrome coronavirus 2) (UniProt P0DTD1); assay: Competitive inhibition of N-terminal 6His/SUMO-tagged SARS-CoV-2 NSP14 expressed in Escherichia coli Rosetta 2 (DE3) PlysS cells using 5'GpppACCCCCCCCC-Biotin 3' and 3H-SAM as substrates at increasing concentration incubated for 30 mins by TopCount scintillation proximity assay
In short: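 Competition pattern read from IC50 shifts. […] Separately, SAM fixed at 1.25 μM (5× Km) with RNA varied up to 0.5 μM (10× Km). A linear rise of IC50 with substrate concentration was taken as competitive inhibition.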

[14] = biological target: Replicase polyprotein 1ab (Severe acute respiratory syndrome coronavirus 2) (UniProt P0DTD1); assay: Reversible inhibition of N-terminal 6His/SUMO-tagged SARS-CoV-2 NSP14 expressed in Escherichia coli Rosetta 2 (DE3) PlysS cells using 5'GpppACCCCCCCCC-Biotin 3' and 3H-SAM as substrates at increasing concentration incubated for 30 mins by TopCount scintillation proximity assay
[15] = biological target: Replicase polyprotein 1ab (Severe acute respiratory syndrome coronavirus 2) (UniProt P0DTD1); assay: Irreversible covalent inhibition of N-terminal 6His/SUMO-tagged SARS-CoV-2 NSP14 expressed in Escherichia coli Rosetta 2 (DE3) PlysS cells using 5'GpppACCCCCCCCC-Biotin 3' and 3H-SAM as substrates assessed as adduct formation incubated for 2 hrs by mass spectrometric analysis
In short: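 Nsp14 incubated with 20-fold molar excess of compound for 2 h at 20 °C, then taken into 0.1% formic acid. Separated by HPLC on a 5–95% acetonitrile/water gradient and analysed by ESI time-of-flight MS for protein mass shift.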

[16] = biological target: Replicase polyprotein 1ab (Severe acute respiratory syndrome coronavirus 2) (UniProt P0DTD1); assay: as §1

SMILES | pIC50 [1] | Activity [2] | inhibition [3] | inhibition [5] | other results
COc1cc(F)cc(NC(=O)c2cccc(-c3cnc4[nH]c(=O)n(C)c4c3)c2)c1 | 4.85 |  |  |  | 
Cc1nc2ncc(-c3c[nH]nn3)cc2[nH]1 | 3.90 | Active | > 50% |  | 
CN(Cc1ccncc1)c1cc(Br)ncn1 | 3.77 | Active | > 50% |  | 
Nc1cn2cc(-c3cscc3Cl)ncc2n1 | 4.11 |  | > 50% |  | 
O=C(OCc1cn2cc(Br)ccc2n1)c1cc(-c2ccco2)[nH]n1 | 5.22 |  |  |  | 
C#Cc1cccc(NC(=O)c2cccc(-c3cnc4[nH]c(=O)n(C)c4c3)c2)c1 |  |  |  | inactive | inhibition [4]: inactive; CAC [2]: 10 µM
C=C(Cl)COC(=O)c1cnc2[nH]ccc2c1 | 4.51 |  | > 50% | Active | 
Cn1ncc(N)c1-c1cc2ccccc2[nH]1 | 3.47 | Active | > 50% |  | 
O=Cc1nc2ccccn2c1C=C1COC1 | 4.96 |  |  |  | inhibition [6]: > 50%
Cn1c(=O)[nH]c2ncc(-c3cccc(C(=O)Nc4ccc(Cl)c(CO)c4)c3)cc21 | 4.82 |  |  |  | 
N#Cc1c(C(=O)NCc2ccc(O)c([N+](=O)[O-])c2)[nH]c2ccccc12 | 4.57 | Active |  | Active | inhibition [4]: Active; inhibition [7]: inactive; inhibition [8]: inactive
CCc1c(C(=O)/C=C/c2ccc(O)c([N+](=O)[O-])c2)oc2ccccc12 | 4.60 |  |  |  | 
Cc1c(C(=O)/C=C/c2cc(Br)c(O)cc2F)c(C#N)c2n1CCC2 |  | Active |  | Active | inhibition [4]: Active; inhibition [7]: inactive; inhibition [8]: inactive
C=CC(=O)NCC(=O)C(=O)N1CCC(C2C(=O)Nc3cc(Cl)ccc32)CC1 (stereo not given) | 5.15 |  |  |  | inhibition [9]: Active
O=C(NC1CSC1)c1ncnn2cccc12 | 4.21 | Active | > 50% |  | 
C=CC(=O)NCCC(=O)N1CCC(C2C(=O)Nc3cc(Cl)ccc32)CC1 (stereo not given) | 4.49 |  |  |  | inhibition [6]: > 50%; inhibition [10]: Active
N#Cc1cncc(NCc2cc(Br)c[nH]2)n1 | 4.22 |  | > 50% |  | 
Cn1c(=O)[nH]c2ncc(-c3cccc(C(=O)Nc4cccc(C#N)c4)c3)cc21 | 4.70 |  |  | inactive | inhibition [4]: inactive; inhibition [11]: > 50%; inhibition [12]: Active; CAC [2]: 10 µM
Cn1c(C(=O)NCc2ccc(O)c([N+](=O)[O-])c2)c(Br)c2ccccc21 | 4.72 | Active |  | Active | inhibition [4]: Active; inhibition [7]: inactive; inhibition [8]: inactive
CC(C)SCn1cnc2cnn(C)c2c1=O | 4.23 | Active | > 50% | Active | inhibition [7]: inactive
Oc1ccccc1-c1ncnc2[nH]ccc12 | 4.92 |  | > 50% | Active | inhibition [4]: Active; inhibition [13]: Active; inhibition [14]: Active; inhibition [7]: inactive
O=Cc1cc(F)c(C(=O)Nc2cc(Cl)c3c(c2)OCCO3)cc1F | 4.60 |  |  |  | inhibition [6]: > 50%
CN(C)c1cncc(NC(=O)c2ccc(C=O)cc2O)c1 | 4.92 |  |  | inactive | inhibition [4]: inactive; inhibition [6]: > 50%
C=CC(=O)N(C)c1ccc(C(=O)Nc2ccc(-c3cn4ccsc4n3)cc2)cc1 | 4.41 |  |  |  | inhibition [6]: > 50%; inhibition [15]: inactive
CCC(=O)NCCC(=O)N1CCC(C2C(=O)Nc3cc(Cl)ccc32)CC1 (stereo not given) |  |  |  |  | inhibition [16]: inactive
Cc1cc(C(=O)Nc2cccc(N3CCNC3=O)c2C)sc1C=O | 5.46 |  |  |  | inhibition [6]: > 50%
